Values after ≈ are worked out from the molar mass of the structure shown.

The results in this text go back to ChEMBL document CHEMBL1165857, “Novel 3-alkanoyl/aroyl/heteroaroyl-2H-chromene-2-thiones: synthesis and evaluation of their antioxidant activities” (Eur J Med Chem, 2010).

The subject of test [1] is Radical scavenging activity. The test is described as follows: Antioxidant activity assessed as DPPH radical scavenging activity. The format is functional. The method, boiled down: (§1)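 DPPH (100 μM) in absolute methanol, compounds at 0–1000 μg/mL, in triplicate. After 30 min in the dark at room temperature, absorbance read at 515 nm against a blank. Percent decoloration taken relative to a methanol-treated control with DPPH and no sample; IC50 calculated in μg/mL.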
A general note: Loss of DPPH colour is used to gauge radical scavenging.

The nature of test [2]: DPPH radical scavenging activity assessed as ascorbic acid equivalent antioxidant capacity. The format is functional. In short, it runs like this:
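DPPH IC50 determined as above (100 μM DPPH in methanol, 30 min dark, room temperature, 515 nm). AEAC in mg ascorbic acid/g sample calculated as IC50(ascorbate)/IC50(sample) × 1000.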

Test [3] in a line: Protective index against GS radical-induced curcumin depletion at 10 ug/ml irradiated at 100 Gy. The method, boiled down:
(§2)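 Reaction solution: 20 μM curcumin and 15 mM GSH in 60% methanol, with sample at 10 μg/mL. Control had no sample. Solutions were γ-irradiated to generate GS• radicals; doses up to 250 Gy, with PI reported at 100 Gy. Curcumin depletion followed by absorbance at 425 nm against a blank. Protective index (%) derived from depletion with versus without sample.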

Test [4] relates to Radical scavenging activity. The test is described as follows: Antioxidant activity assessed as DPPH radical scavenging activity at 250 ug/ml. Type of test: functional. In short, it runs like this: as §1
The nature of test [5]: Antioxidant activity assessed as inhibition of glutathione-induced curcumin depletion at 10 ug/ml. Type of test: functional. The method, boiled down:
as §2

In general, IC50 refers to the concentration that inhibits the measured activity by half. `O=C(c1ccc(Cl)cc1)c1cc2cc(Br)ccc2oc1=S`: the IC50 in test [1] was 850.41 µg/mL (≈ 2240 µM).
For `COc1ccc(C(=O)c2cc3cccc(OC)c3oc2=S)cc1`, the IC50 in test [1] came out at 603.43 µg/mL (≈ 1850 µM).
In the case of `COc1cccc2cc(C(=O)c3ccc(Cl)cc3)c(=S)oc12`, in test [2], the Activity was found to be 40 mg/g. In test [1], the IC50 is 95.57 µg/mL (≈ 289 µM). This compound also had a PI in test [3] of 25.2%.
Take `COc1ccc(C(=O)c2cc3cc(Br)ccc3oc2=S)cc1`: the IC50 in test [1] was 1112.83 µg/mL (≈ 2970 µM).
As for `COc1cccc2cc(C(=O)c3ccc(C)cc3)c(=S)oc12`, the Activity in test [2] stood at 16.4 mg/g. In test [1], the IC50 stood at 233.71 µg/mL (≈ 753 µM). Further, the PI in test [3] came to 3.65%.
As to `COc1cccc2cc(C(C)=O)c(=S)oc12`, the IC50 in test [1] was found to be 358.67 µg/mL (≈ 1530 µM).
Take `Cc1ccc(C(=O)c2cc3ccccc3oc2=S)cc1`: the IC50 in test [1] turned out to be 551.57 µg/mL (≈ 1970 µM).
As to `COc1ccc(C(=O)c2cc3ccccc3oc2=S)cc1`, in test [4], the Activity worked out at 6.41%. Moreover, the IC50 in test [1] turned out to be 1579.25 µg/mL (≈ 5330 µM).
Turning to `O=C(c1ccc(Cl)cc1)c1cc2ccccc2oc1=S`, in test [1], the IC50 is 537.58 µg/mL (≈ 1790 µM).
Take `COc1cccc2cc(C(=O)c3cccs3)c(=S)oc12`: the Activity in test [2] is 121 mg/g. For the same compound, in test [1], the IC50 was found to be 31.2 µg/mL (≈ 103 µM). Besides, the INH in test [5] stood at 2.41 µM. For the same compound, in test [3], the PI is 56.9%.
`COc1cccc2cc(C(=O)c3ccccc3)c(=S)oc12`: the Activity in test [2] was found to be 38.7 mg/g. The IC50 in test [1] came out at 98.72 µg/mL (≈ 333 µM). In test [3], this compound yielded a PI of 10.9%.
Regarding `CC(=O)c1cc2ccccc2oc1=S`, the Activity in test [2] came out at 111 mg/g. For the same compound, in test [1], the IC50 is 35.01 µg/mL (≈ 171 µM). Moreover, the INH in test [5] amounted to 3.27 µM. The PI in test [3] stood at 45.8%.
